Compound activity (PubChem)
RORA act: RORA (human) activation; activation, % at 10 µM; P35398; hit rate 1.5% among 65,000; CHO-K1 Gal4-RORA LBD luciferase reporter, luminescence; percent increase over mock-subtracted basal signal;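 active = activation above the mean of all tested compounds plus 3 SD, cut at about 49% in these data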;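 also: 0% = DMSO-treated RORA cells and 100% = added signal equal to DMSO minus mock-transfected cells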
Jurkat tox 60K: reduces viability or proliferation of Jurkat cells | Jurkat E6.1 viability, ATP luminescence, 48 h | inhibition, % at 4 µM | hit rate 1.2% among 56,000;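 active = inhibition above the mean inhibition of all tested compounds plus 3 SD, cut at about 28% in these data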
MT1-MMP txn act: activates MT1-MMP transcription. HT1080 MT1-MMP promoter luciferase reporter, luminescence, overnight; stronger effect = higher value. hit rate 0.16% among 86,000. activation factor at 10 µM;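 active = activation factor of at least 2 for MT1-MMP transcription at 10 µM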
SF1 activator: activates the human nuclear receptor SF-1 | hit rate 1.9% among 65,000 | CHO-K1 Gal4-SF-1 LBD luciferase reporter; % increase over DMSO SF-1-specific signal | Q13285 | activation, % at 10 µM;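 active = activation above the mean activation of all tested compounds plus 3 SD, cut at about 50% in these data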
Target sequence (Q13285 whole entry, looked up, the tested form may be a part): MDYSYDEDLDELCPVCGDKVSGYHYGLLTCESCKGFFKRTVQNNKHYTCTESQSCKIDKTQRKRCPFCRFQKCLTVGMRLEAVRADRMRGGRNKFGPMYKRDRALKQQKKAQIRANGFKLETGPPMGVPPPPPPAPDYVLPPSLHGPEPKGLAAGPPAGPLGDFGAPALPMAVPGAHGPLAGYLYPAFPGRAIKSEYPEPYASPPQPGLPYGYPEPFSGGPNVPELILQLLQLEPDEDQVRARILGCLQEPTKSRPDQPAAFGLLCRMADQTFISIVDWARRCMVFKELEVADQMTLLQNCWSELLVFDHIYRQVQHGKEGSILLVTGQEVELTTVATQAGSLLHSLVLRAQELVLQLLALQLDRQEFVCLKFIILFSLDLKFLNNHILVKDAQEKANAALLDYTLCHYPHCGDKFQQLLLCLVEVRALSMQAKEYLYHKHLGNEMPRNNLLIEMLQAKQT
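Material: CHO-K1 cells with Gal4–hSF-1 LBD chimera plus Gal4-driven luciferase / Input: 4,000 CHO-K1 cells per well / Incubation: compound exposure 20 h at 37 °C / Signal: luminescence read 15 min after SteadyLite luciferase reagent, after room-temperature equilibration / Read-out: percent activation versus DMSO / Benchmarks: DMSO negative control and −SF1 background wells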
HEK293 NFkB inh: inhibitors of the PMA/ionomycin-induced NF-kB reporter in HEK293 cells | HEK-293 NF-kB luciferase reporter, luminescence | inhibition, % at 3 µM | hit rate 0.21% among 62,000;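 active = inhibition above the mean of all tested compounds plus 3 SD, cut at about 40% in these data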;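 also: 0% = stimulated DMSO wells and 100% = 10 µM reference inhibitor 5653914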
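System: NF-kB luciferase reporter HEK-293 cells | Replication: Single test | Control set: DMSO vs reference inhibitor | Evaluation: % inhibition | Schedule: 1 h pretreatment, 16 h stimulation, 37 °C | Probe or stimulus: PMA with ionomycin | Compound dosing: One dose, 3 µM | Detection: Luciferase luminescence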
* hit, by the source's call; x = not tested or not shown. Shown are actives, neighbours in structure and some others; about 2.9% of the full set was active somewhere.

SMILES	RORA act	Jurkat tox 60K	MT1-MMP txn act	SF1 activator	HEK293 NFkB inh
Cc1ccc(C2CCN(C(=O)Nc3ccccc3)C2)cc1 (centres undefined)	91.5*	1.1	1.5	58.5*	-20.3
O=C(CSc1nnc(-c2ccccc2Cl)o1)N1CCCCC1	65.2*	3.0	1.7	19.5	-8.1
CC(=O)N(C)C1(c2nnnn2CCOC(=O)Nc2cccc3ccccc23)CCCC1	-17.8	2.5	1.1	-1.8	2.0
COC(=O)CNc1c(-c2ccccn2)nc2ccc(Br)cn12	59.8*	x	0.5	69.3*	-28.0
COCCCn1c(SCC(=O)Nc2ccc(C(C)=O)cc2)nc2ccccc2c1=O	37.5	2.0	1.7	18.9	2.5
Cn1c(=O)cc(OCCCC(=O)NCc2ccccn2)c2ccccc21	1.3	-7.1	1.1	9.7	8.8
COc1ccc(NC(=O)CSc2nc(C)c3c(c2C#N)CCCC3)cc1	x	x	1.1	x	x
CCCC(=O)Nc1nc2ccc(S(=O)(=O)N3CCCCC3)cc2s1	34.4	78.7*	1.1	44.7	26.8
COc1cc(SC)ccc1C(=O)Nc1ccc2c(c1)OCCO2	13.7	-8.6	x	13.0	-50.1
Cc1oc(-c2ccccc2Cl)nc1CSCC(=O)NC1CCCC1	x	x	0.9	x	x
CCCC1=C(C(=O)OCC)C(c2ccc(N(C)C)cc2)n2ncnc2N1 (centres undefined)	1.7	-0.7	1.2	-1.1	7.5
CCCc1c(C)c2ccc(OCC(C)=O)cc2oc1=O	11.2	3.8	1.5	20.8	0.6
CC(=O)c1c(N2CCN(Cc3ccccc3)CC2)[nH]c(-c2ccccc2)nc1=S	28.2	38.1*	1	-7.0	19.7
COc1ccc(C)cc1S(=O)(=O)N(CC(=O)NCc1ccc(Cl)cc1)Cc1ccccc1	x	x	0.9	x	x
COc1cccc(C2CC(=O)Nc3cc4c(cc32)OCCO4)c1OC(C)C (centres undefined)	7.3	10.1	1	-26.8	10.1
CCC1CCCCN1S(=O)(=O)c1ccc(C(=O)Nc2nnc(-c3cccs3)o2)cc1 (centres undefined)	-1.1	82.4*	1	-36.7	34.1
CCCCc1c(C)c2ccc(OCC(C)=O)cc2oc1=O	20.4	x	1.3	74.5*	x
c1ccn2cc(CSc3nnc4ccccn34)nc2c1	56.8*	0.8	1.6	57.6*	-17.4
O=C(CCNc1ccc(F)c(Cl)c1)c1ccco1	-7.5	65.3*	1.4	-9.1	17.0
Cc1cc(NC(=O)NC(=O)c2cccc(OC(F)(F)C(F)F)c2)n[nH]1	52.4*	2.0	1.6	81.3*	-33.1
O=C(Nc1ccccc1)c1cnc[nH]1	28.4	-1.4	1.5	56.8*	-2.2
Cc1nn(-c2ccccc2)c(C)c1C(=O)OCC(=O)c1c(N)n(CC(C)C)c(=O)n(C)c1=O	-48.2	37.6*	1.2	-55.1	17.4
COC(=O)c1ccc(C(/C=C/[C@@H](C)C(=O)NCCN2CCCC2)NC(=O)OCc2ccccc2)cc1 (some centres undefined)	x	x	1.1	x	x
CC(=O)c1c(C)[nH]c(C(=O)NCCC2=CCCCC2)c1C	68.6*	6.7	0.8	84.3*	-20.1
CC(C)Cn1c(N)c(C(=O)COC(=O)c2cc(-c3ccccc3)nc3ccccc23)c(=O)n(C)c1=O	x	x	1.1	x	x
SMILES	RORA act	Jurkat tox 60K	MT1-MMP txn act	SF1 activator	HEK293 NFkB inh
CCCOc1c(OC)cccc1C1CC(=O)Nc2cc3c(cc21)OCCO3 (centres undefined)	1.8	7.4	0.9	-1.8	8.9
O=C(Nc1ccc2nc(-c3ccco3)c(-c3ccco3)nc2c1)NC1CC1	x	x	1.1	x	x
Cc1ccc(-c2nnc(SCC(=O)N3CCCC3)o2)cc1C	57.8*	6.9	1.4	36.9	-7.7
Cc1ccc(C(=O)Nc2nc3ccccc3n2CCN2CCCC2)cc1	61.8*	-1.8	1.8	38.5	-38.4
OC1(c2cccc(C(F)(F)F)c2)CCN(c2ncnc3c2[nH]c2ccc(F)cc23)CC1	-32.1	52.8*	1.3	-46.2	23.7
c1ccn2c(SCc3ccc4c(c3)OCCO4)nnc2c1	56.6*	1.5	1.5	39.7	-10.9
CCOC(=O)C(C)Oc1ccc(=O)n(-c2ccccc2)n1 (centres undefined)	0.6	2.0	1	-10.5	4.7
Clc1ccc(-c2nnc3n2CCCCC3)cc1	x	x	1.1	x	x
Clc1ccc(Nc2nc(-c3cccnc3)cs2)cc1	x	x	1.6	x	x
O=C(Nc1nc2ccccc2n1CCN1CCCCC1)c1ccc(Cl)cc1	x	x	1.1	x	x
COCCn1c(C)cc(C(=O)CSc2nnc(C)s2)c1C	-68.1	-0.9	0.2	-68.0	45.8*
CC(C)Oc1ccccc1C1CC(=O)Nc2cc3c(cc21)OCCO3 (centres undefined)	-28.1	98.3*	0.6	-38.8	16.5
CCOC(=O)N1CCC(NC(=O)c2cnc3n(c2=O)CCS3)CC1	10.6	-0.5	1	5.8	12.5
O=C(COC(=O)c1ccccc1Nc1cccc(C(F)(F)F)c1)NCc1ccco1	x	x	1.1	x	x
CCCn1c(NC(=O)c2cccc(S(=O)(=O)N3CCCC3)c2)nc2ccccc21	-27.4	44.5*	1.1	-27.7	32.0
